# Legend:
# [1] = system: human umbilical vein endothelial cells (HUVEC); details: HUVEC tube formation; previously developed inhibitors; cited from earlier work
# [2] = molecular target: T1, EphA3 (Homo sapiens, UniProt P29320); details: EphA3, DSF; first generation inhibitors; ref 8d; cited from earlier work
# T1 sequence (P29320 21-983): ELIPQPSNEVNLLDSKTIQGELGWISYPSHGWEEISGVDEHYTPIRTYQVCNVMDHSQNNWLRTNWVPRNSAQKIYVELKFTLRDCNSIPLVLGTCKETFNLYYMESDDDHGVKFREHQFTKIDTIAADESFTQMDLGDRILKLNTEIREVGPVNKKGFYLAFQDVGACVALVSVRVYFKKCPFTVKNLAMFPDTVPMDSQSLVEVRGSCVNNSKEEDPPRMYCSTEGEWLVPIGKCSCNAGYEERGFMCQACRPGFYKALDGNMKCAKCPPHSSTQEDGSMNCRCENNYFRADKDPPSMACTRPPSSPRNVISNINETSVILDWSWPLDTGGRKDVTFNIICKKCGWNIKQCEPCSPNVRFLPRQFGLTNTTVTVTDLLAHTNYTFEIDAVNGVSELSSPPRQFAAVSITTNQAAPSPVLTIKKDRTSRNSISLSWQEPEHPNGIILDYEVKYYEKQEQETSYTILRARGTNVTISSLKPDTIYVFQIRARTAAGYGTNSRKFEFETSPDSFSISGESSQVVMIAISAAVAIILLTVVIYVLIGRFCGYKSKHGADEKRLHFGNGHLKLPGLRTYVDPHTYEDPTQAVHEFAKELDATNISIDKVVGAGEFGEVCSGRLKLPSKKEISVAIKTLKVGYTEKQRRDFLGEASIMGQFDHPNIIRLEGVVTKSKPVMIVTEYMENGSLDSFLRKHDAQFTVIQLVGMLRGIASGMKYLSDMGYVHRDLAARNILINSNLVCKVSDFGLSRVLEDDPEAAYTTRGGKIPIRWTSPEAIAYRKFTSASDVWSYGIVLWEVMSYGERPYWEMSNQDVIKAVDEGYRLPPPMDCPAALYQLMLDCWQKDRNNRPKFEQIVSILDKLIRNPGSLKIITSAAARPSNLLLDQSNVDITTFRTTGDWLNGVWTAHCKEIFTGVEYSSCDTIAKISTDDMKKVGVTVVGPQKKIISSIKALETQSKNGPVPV
# [3] = system: RI-1 cell line xenograft; test: Mouse xenograft model with the ABC DLBCL RI-1 cell line; format: in vivo; details: NOD-Scid mice, RI-1 xenograft; for tolerability / general toxicity and body weight: 100 mg kg^-1 IP
# Procedure, shortened: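 NOD-Scid mice were inoculated subcutaneously with RI-1 ABC-DLBCL cells (15 × 10^6). They were split into groups of n = 4 given test compound at 100 mg kg−1 IP once every 5 days, or control vehicle. Tumor volume (mm3) and body weight were followed to day 15.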
# [4] = system: K-562 cell line; test: NCI-60 cancer cell line panel, growth inhibition; format: cell-based; details: Homo sapiens, K562
SMILES,inhibition of total branching points [1],inhibition of total loops [1],inhibition of tube length [1],Thermal shift (ΔTm) [2],tolerability / general toxicity and body weight [3],GI50 [4],"xenograft tumor size versus control group ([3]; 100 mg kg^-1 IP once every 5 days, day 15)"
Cc1ccc(O)cc1-n1c(N)c(C(N)=O)c2nc3ccccc3nc21 [Compound 1],23%,21%,9%,11.2 °C,,,
NC(=O)c1c(N)n(-c2ccc(NC(=O)Nc3cccc(C(F)(F)F)c3)cc2)c2nc3ccccc3nc12 [Compound 2],9%,13%,5%,,,,
Cc1ccc(-n2nc(C(C)(C)C)cc2NC(=O)Nc2ccc(-n3c(N)c(C(N)=O)c4nc5ccccc5nc43)cc2)cc1 [Compound 8a],,,,,very toxic already after the first dose,31 nM,
CC(C)(C)c1cc(NC(=O)Nc2ccc(-n3c(N)c(C(N)=O)c4nc5ccccc5nc43)cc2)n(-c2ccc3ncccc3c2)n1 [Compound 8b],,,,,well tolerated with no general toxicity or body-weight loss,< 10 nM,three times smaller

# From publication PMC7557569 (RSC Medicinal Chemistry, 2020)
